Compound activity as filed in PubChem.
Shown is part of a subset that was picked to be rich in hits.
Lung fibro prol: blocks proliferation of human lung fibroblasts; AID 719; LL 47 human lung fibroblast viability, ATP luminescence; hits give low values; viability, % at 10 µM; 1.1% of 85,000 active;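 active = viability at or below 50% in the single dose screen; inactive = viability above 50%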;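 also: compound exposure lasted 72 h before the ATP readout; 100% = median luminescence of untreated cell-only wells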
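Material: Human LL 47 lung fibroblast cells | Input: 1,150 cells/well | Buffer or medium: IMEM plus 15% FBS | Compound dosing: 0.1% DMSO in all compound wells | Times: Overnight cell rest, 72 h compound treatment at 37 °C | Signal: CellTiter-Glo luminescence measuring cellular ATP | Measure: % viability versus median cells-only luminescence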
PTEN del growth: growth suppressors of cells with PTEN tumor suppressor deletion | HCT116 PTEN-null viability, CellTiter-Glo, 60 h; hits give low values | viability, % at 10 µM | 1.2% of 140,000 active | AID 827;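 active = viability at or below a set limit, 4 SD under the median of all tested compounds, cut at about 3.7% in these data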;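 also: PTEN knockout HCT116 line with beta catenin targeted HCT116 as companion control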
HUVEC prolif 384: blocks proliferation of human endothelial cells. HUVEC proliferation, CellTiter-Glo luminescence, 72 h; hits give low values. viability, % at 10 µM (by protocol). 1.1% of 86,000 active. AID 648;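 active = viability at or below 30%; inactive = viability above 30%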;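 also: 100% = median luminescence of DMSO-only cell control wells on each plate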
H69AR inhibit: growth inhibitors of human H69AR lung tumor cells; H69AR lung tumor viability, ATP luminescence, 72 h; hits give low values; viability, % at 10 µM; 6% of 85,000 active; AID 598;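 active = viability at or below 40%; inactive = viability above 40%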;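 also: multidrug resistant small cell line overexpressing MRP-1 efflux transporter; 100% = mean luminescence of untreated control wells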
Phagocytosis inh: macrophage phagocytosis inhibition; J774A.1 macrophage IgG-bead phagocytosis, imaging; inhibition, % at 5 µM; 0.07% of 110,000 active; AID 1029;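 active = inhibition above the mean of the plate negative controls plus 5 SD, cut at about 13% in these data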;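 also: phagocytic index as fraction of beads internalized from green versus red external bead signal; plate controls were DMSO negative control for no effect and cytochalasin-D positive control for full effect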
HCT116 bCat-KO: beta-catenin-lacking colon tumor cell growth suppression. HCT116 beta-catenin knockout viability, CellTiter-Glo, 60 h; hits give low values. viability, % at 10 µM. 1.5% of 140,000 active. AID 818;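 active = viability at or under a set limit, the compound median less 4 SD, cut at about 6% in these data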;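 also: 0% = Hyamine 1622 control at 20 µM and 100% = untreated cell control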
Numbers without * were called inactive; nt = no result shown.

SMILES	Lung fibro prol	PTEN del growth	HUVEC prolif 384	H69AR inhibit	Phagocytosis inh	HCT116 bCat-KO
O=C1c2ccccc2C(Nc2ccc(F)cc2F)N1CCN1CCOCC1 (centres undefined)	98	91	106	87	0	92
Cc1cc(C#N)c(C)n1-c1cc(S(=O)(=O)N2CCOCC2)ccc1N1CCCC1	92	80	87	44	-1	72
CNc1nn(-c2cccc(Cl)c2)nc1N	90	83	75	46	-1	71
Cc1cc(C)n(-c2nc(NCC3CCCO3)c3c4c(sc3n2)COC(C)(C)C4)n1 (centres undefined)	95	51	100	10*	-1	58
Cn1nc(CC(=O)Nc2ccc(N3CCN(C(=O)OC(C)(C)C)CC3)cc2)c2ccccc2c1=O	96	1.1*	70	37*	nt	1.2*
Cc1csc(/C(=N\O)c2csc(C)n2)n1	95	101	92	86	-1	94
Cc1ccc(-c2cc(-c3ccccc3Cl)[nH]n2)c(O)c1	66	44	36	1.9*	-1	26
Cc1cc(C)n(C(=O)C(C)N2C(=O)c3ccccc3C2=O)n1 (centres undefined)	96	104	103	98	0	98
CCOC(=O)c1[nH]c(C)c(C(=O)OCC)c1C	93	79	100	97	0	87
Cc1ccc(Cl)c(OCC(=O)Nc2sc(C)c(C)c2C#N)c1	nt	76	nt	nt	-11	77
CCCC(=O)Nc1sc2c(c1C#N)CCCCC2	100	1.0*	82	99	nt	0.9*
COc1cc(-n2c(=O)c3ccccc3n(Cc3cc(=O)n4ccccc4n3)c2=O)cc(OC)c1OC	nt	100	nt	nt	-6	89
CCOc1cc(/C=N\Nc2nc(Nc3ccccc3)nc(N3CCOCC3)n2)ccc1OC(=O)c1ccco1	nt	23	nt	nt	-8	28
Cc1ccc(Nc2nc(N)nc(CN3CCCCCC3)n2)c(C)c1	101	80	99	85	-1	72
c1ccc(-c2nnc3sc(-c4cc5ccccc5o4)nn23)cc1	111	108	65	32*	-1	99
CCN1/C(=C/c2ccc3cccc(C)c3[n+]2CC)Sc2ccccc21	nt	2.0*	nt	nt	nt	1.7*
Cc1cc(C(=O)CSc2nc3ccccc3c(=O)n2C)c(C)n1Cc1ccc2c(c1)OCO2	81	15	24*	25*	1	7
O=C(CSc1ccc2ccccc2c1)Nc1ncccn1	nt	94	nt	nt	-9	97
CCc1ccc2[nH]c(=O)c(CN(Cc3ccco3)S(=O)(=O)c3ccc4c(c3)OCCO4)cc2c1	73	87	71	23*	-1	80
Clc1ccc(-c2csc3ncnc(NCCN4CCOCC4)c23)cc1	89	62	88	56	-1	50
CCOc1cccc(C(=O)Nc2ccc3oc(Cc4ccc(Cl)cc4)nc3c2)c1	85	45	73	24*	0	34
COc1ccc(CNc2ccc3c(c2)ncn3-c2ccccc2OC)cc1	98	56	95	93	nt	66
Cc1cc(C)n(-c2nc(Nc3ccccc3C)nc(-n3nc(C)cc3C)n2)n1	23*	81	74	54	nt	88
CCC(C)(C)n1nnnc1CN1CCc2ccccc21	88	88	98	87	nt	88
Cc1c(/C=N/NC(=O)c2cc(=O)[nH]c(=O)[nH]2)c2ccccn2c1C(=O)c1ccccc1	nt	96	nt	nt	-2	102
SMILES	Lung fibro prol	PTEN del growth	HUVEC prolif 384	H69AR inhibit	Phagocytosis inh	HCT116 bCat-KO
O=C1c2ccccc2S(=O)(=O)N1CC1CC(c2ccccc2)=NO1 (centres undefined)	95	99	94	99	-1	96
O=C(Nc1ccc2nc(-c3cccnc3)[nH]c2c1)c1ccccc1F	109	112	94	34*	0	99
CCCC(=O)OCCNc1cc(Sc2nc3ccccc3[nH]2)c2nonc2c1[N+](=O)[O-]	nt	3.6*	nt	nt	nt	3.6*
CCc1cccc(NC(=O)CSC2=NS(=O)(=O)c3ccccc32)c1	50*	87	50	3.5*	-1	83
CC(C)(C)C1CCC2(CC1)C(C#N)=C(SCC(=O)NC1CCCCC1)NC(=O)C2C#N (centres undefined)	82	61	44	9.6*	-1	72
Cc1c(NC(=O)c2cc3nc(-c4ccc(Cl)cc4)cc(C(F)(F)F)n3n2)c(=O)n(-c2ccccc2)n1C	112	73	94	18*	nt	69
N#Cc1ccc(NC(=O)COC(=O)CCNS(=O)(=O)c2ccccc2)cc1	nt	105	nt	nt	-12	97
